Assay results as given in ChEMBL document CHEMBL1153560, “In vitro activities of doripenem and six comparator drugs against 423 aerobic and anaerobic bacterial isolates from infected diabetic foot wounds” (2008).
≈ marks a conversion by molar mass, not a printed value.

Tests used:
Type in all cases: functional
Providencia rettgeri = assay: Antibacterial activity against Proteus rettgeri isolated from patient with diabetic foot infection after 18 to 24 hrs by broth microdilution method
Method in brief: (§1)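 Isolates were subcultured on Trypticase soy blood agar and tested by broth microdilution in cation-adjusted Mueller-Hinton broth. In-house trays of twofold drug dilutions were stored at −70°C. Overnight colonies gave a final inoculum of about 5 × 10^5 CFU/ml. Plates were read after 18 to 24 h at 37°C.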

Proteus mirabilis [1] = assay: Antibacterial activity against Proteus mirabilis isolated from patient with diabetic foot infection assessed as percent resistant isolates after 18 to 24 hrs by broth microdilution method
Method in brief: (§2)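 Aerobes subcultured on Trypticase soy blood agar, then broth microdilution in cation-adjusted Mueller-Hinton broth. Trays prepared in-house with twofold dilutions and stored at −70°C. Overnight colonies suspended to about 5 × 10^5 CFU/ml final. Read after 18 to 24 h at 37°C. QC strains included S. aureus ATCC 29213 and E. coli ATCC 25922.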

Corynebacterium simulans = assay: Antibacterial activity against Corynebacterium simulans isolated from patient with diabetic foot infection assessed as percent resistant isolates after 48 hrs by broth microdilution method
Method in brief: (§3)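 Isolates subcultured on Trypticase soy blood agar. Broth microdilution in cation-adjusted Mueller-Hinton broth with lysed horse blood, using in-house twofold dilution trays stored at −70°C. Inoculum from overnight colonies at about 5 × 10^5 CFU/ml final. Read after 18 to 24 h at 37°C, up to 48 h for some Corynebacterium strains.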

Proteus mirabilis [2] = assay: Antibacterial activity against Proteus mirabilis isolated from patient with diabetic foot infection after 18 to 24 hrs by broth microdilution method; method in brief: as §1
Corynebacterium accolens = assay: Antibacterial activity against Corynebacterium accolens isolated from patient with diabetic foot infection after 48 hrs by broth microdilution method
Method in brief: (§4)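 Isolates were subcultured on Trypticase soy blood agar. Broth microdilution used cation-adjusted Mueller-Hinton broth with lysed horse blood, in-house trays of twofold drug dilutions stored at −70°C. Colonies from overnight growth gave a final inoculum of about 5 × 10^5 CFU/ml. Trays were read after 18 to 24 h at 37°C, up to 48 h for some strains.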

[3] = test system: Corynebacterium amycolatum; assay: Antibacterial activity against Corynebacterium amycolatum isolated from patient with diabetic foot infection assessed as percent resistant isolates after 48 hrs by broth microdilution method; method in brief: as §3
Streptococcus agalactiae [4] = assay: Antibacterial activity against Streptococcus agalactiae isolated from patient with diabetic foot infection after 18 to 24 hrs by broth microdilution method
Method in brief: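 Streptococcal isolates were subcultured on Trypticase soy blood agar. Broth microdilution used cation-adjusted Mueller-Hinton broth with lysed horse blood, in in-house trays of serial twofold drug dilutions stored at −70°C. Overnight colonies were suspended to a final inoculum of approximately 5 × 10^5 CFU/ml. MIC was read after 18 to 24 h incubation at 37°C.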

Corynebacterium jeikeium = assay: Antibacterial activity against Corynebacterium jeikeium isolated from patient with diabetic foot infection assessed as percent resistant isolates after 48 hrs by broth microdilution method; method in brief: as §3
Klebsiella aerogenes = assay: Antibacterial activity against Enterobacter aerogenes isolated from patient with diabetic foot infection after 18 to 24 hrs by broth microdilution method; method in brief: as §1
Corynebacterium striatum = assay: Antibacterial activity against Corynebacterium striatum isolated from patient with diabetic foot infection after 48 hrs by broth microdilution method; method in brief: as §4
[5] = test system: Staphylococcus haemolyticus; assay: Antibacterial activity against Staphylococcus haemolyticus isolated from patient with diabetic foot infection after 18 to 24 hrs by broth microdilution method
Pseudomonas aeruginosa = assay: Antibacterial activity against Pseudomonas aeruginosa isolated from patient with diabetic foot infection after 18 to 24 hrs by broth microdilution method; method in brief: as §1
Streptococcus agalactiae [6] = assay: Antibacterial activity against Streptococcus agalactiae isolated from patient with diabetic foot infection assessed as percent resistant isolates after 18 to 24 hrs by broth microdilution method
Method in brief: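 Streptococci subcultured on Trypticase soy blood agar and tested by broth microdilution in cation-adjusted Mueller-Hinton broth with lysed horse blood. In-house twofold dilution trays stored at −70°C. About 5 × 10^5 CFU/ml final inoculum from overnight colonies. Read after 18 to 24 h at 37°C.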

Klebsiella oxytoca = assay: Antibacterial activity against Klebsiella oxytoca isolated from patient with diabetic foot infection assessed as percent resistant isolates after 18 to 24 hrs by broth microdilution method; method in brief: as §2
Enterobacter cloacae = assay: Antibacterial activity against Enterobacter cloacae isolated from patient with diabetic foot infection after 18 to 24 hrs by broth microdilution method; method in brief: as §1
[7] = test system: Corynebacterium amycolatum; assay: Antibacterial activity against Corynebacterium amycolatum isolated from patient with diabetic foot infection after 48 hrs by broth microdilution method; method in brief: as §4
Corynebacterium = assay: Antibacterial activity against multi drug-resistant Corynebacterium assessed as percent of susceptible isolates at =< 4 ug/ml by NCCLS M7-A6 method
Staphylococcus aureus = assay: Antibacterial activity against Staphylococcus aureus ATCC 29213 after 44 to 48 hrs by agar dilution method
Clostridioides difficile = assay: Antibacterial activity against Clostridium difficile ATCC 700057 after 44 to 48 hrs by agar dilution method
Method in brief: (§5)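 CLSI M11-A7 agar dilution: serial twofold drug dilutions made on the test day and added to molten agar. Spots of 10^5 CFU were applied by replicator, with drug-free control plates inoculated before and after each set. Incubation was 44 to 48 h at 37°C in an anaerobic chamber. MIC was the lowest concentration giving no growth or a marked change in growth versus controls.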

Bacteroides fragilis = assay: Antibacterial activity against Bacteroides fragilis ATCC 25285 after 44 to 48 hrs by agar dilution method; method in brief: as §5
Enterococcus faecalis = assay: Antibacterial activity against Enterococcus faecalis after 44 to 48 hrs by agar dilution method
Escherichia coli = assay: Antibacterial activity against Escherichia coli ATCC 25922 after 44 to 48 hrs by agar dilution method

SMILES | MIC50 (Providencia rettgeri) [µg/mL] | MIC90 (Providencia rettgeri) [µg/mL] | Activity (Proteus mirabilis [1]) [%] | MIC50 (Proteus mirabilis [2]) [µg/mL] | MIC90 (Proteus mirabilis [2]) [µg/mL] | MIC50 (Corynebacterium accolens) [µg/mL] | MIC90 (Corynebacterium accolens) [µg/mL] | MIC50 (Streptococcus agalactiae [4]) [µg/mL] | MIC90 (Streptococcus agalactiae [4]) [µg/mL] | MIC50 (Klebsiella aerogenes) [µg/mL] | MIC90 (Klebsiella aerogenes) [µg/mL] | MIC50 (Corynebacterium striatum) [µg/mL] | MIC90 (Corynebacterium striatum) [µg/mL] | MIC50 [5] [µg/mL] | MIC90 [5] [µg/mL] | MIC50 (Pseudomonas aeruginosa) [µg/mL] | MIC90 (Pseudomonas aeruginosa) [µg/mL] | Activity (Streptococcus agalactiae [6]) [%] | Activity (Klebsiella oxytoca) [%] | MIC50 (Enterobacter cloacae) [µg/mL] | other results
C[C@@H](O)[C@H]1C(=O)N2C(C(=O)O)=C(S[C@@H]3CN[C@H](C(=O)N(C)C)C3)[C@H](C)[C@H]12 [MEROPENEM] | 0.06 (≈ 0.156 µM) | 0.125 (≈ 0.326 µM) | 0 | 0.06 (≈ 0.156 µM) | 0.125 (≈ 0.326 µM) | 0.125 (≈ 0.326 µM) | 0.25 (≈ 0.652 µM) | 0.06 (≈ 0.156 µM) | 0.06 (≈ 0.156 µM) | 0.06 (≈ 0.156 µM) | 0.5 (≈ 1.3 µM) | 0.125 (≈ 0.326 µM) | 0.25 (≈ 0.652 µM) | 1 (≈ 2.61 µM) | 32 (≈ 83.4 µM) | 0.5 (≈ 1.3 µM) | 4 (≈ 10.4 µM) | 0 | 0 | 0.06 (≈ 0.156 µM) | Activity (Corynebacterium simulans): 0%; Activity [3]: 7%; Activity (Corynebacterium jeikeium): 20%; MIC90 (Enterobacter cloacae): 0.5 µg/mL (≈ 1.3 µM)
C[C@@H](O)[C@H]1C(=O)N2C(C(=O)O)=C(S[C@@H]3CN[C@H](CNS(N)(=O)=O)C3)[C@H](C)[C@H]12 [DORIPENEM] | 0.125 (≈ 0.297 µM) | 0.25 (≈ 0.595 µM) | 0 | 0.125 (≈ 0.297 µM) | 0.25 (≈ 0.595 µM) | 0.125 (≈ 0.297 µM) | 0.25 (≈ 0.595 µM) | ≤ 0.015 | 0.03 (≈ 0.0713 µM) | 0.06 (≈ 0.143 µM) | 0.25 (≈ 0.595 µM) | 0.125 (≈ 0.297 µM) | 0.25 (≈ 0.595 µM) | 0.5 (≈ 1.19 µM) | 16 (≈ 38 µM) | 0.25 (≈ 0.595 µM) | 2 (≈ 4.76 µM) | 0 | 0 | 0.06 (≈ 0.143 µM) | MIC50 [7]: 1 µg/mL (≈ 2.38 µM); MIC90 [7]: 8 µg/mL (≈ 19 µM); Activity (Corynebacterium): 40%; MIC (Staphylococcus aureus): 0.03 µg/mL (≈ 0.0713 µM); MIC (Clostridioides difficile): 2 µg/mL (≈ 4.76 µM); MIC (Bacteroides fragilis): 0.125 µg/mL (≈ 0.297 µM); MIC (Enterococcus faecalis): 2 µg/mL (≈ 4.76 µM); MIC (Escherichia coli): ≤ 0.015 µg/mL; MIC90 (Enterobacter cloacae): 0.25 µg/mL (≈ 0.595 µM)
C[C@@H](O)[C@H]1C(=O)N2C(C(=O)O)=C(S[C@@H]3CN[C@H](C(=O)Nc4cccc(C(=O)O)c4)C3)[C@H](C)[C@H]12 [ERTAPENEM] | ≤ 0.015 | 0.25 (≈ 0.526 µM) | 0 | ≤ 0.015 | 0.25 (≈ 0.526 µM) | 0.5 (≈ 1.05 µM) | 1 (≈ 2.1 µM) | 0.06 (≈ 0.126 µM) | 0.06 (≈ 0.126 µM) | 0.06 (≈ 0.126 µM) | 0.5 (≈ 1.05 µM) | 0.5 (≈ 1.05 µM) | 1 (≈ 2.1 µM) | 4 (≈ 8.41 µM) | > 32 | 8 (≈ 16.8 µM) | 32 (≈ 67.3 µM) | 0 | 0 | 0.06 (≈ 0.126 µM) | MIC50 [7]: 1 µg/mL (≈ 2.1 µM); MIC90 [7]: 32 µg/mL (≈ 67.3 µM); MIC90 (Enterobacter cloacae): 0.5 µg/mL (≈ 1.05 µM)
CCC[C@@H]1C[C@@H](C(=O)N[C@@H]([C@H]2O[C@H](SC)[C@H](O)[C@@H](O)[C@H]2O)[C@H](C)Cl)N(C)C1 [CLINDAMYCIN] | – | – | – | – | – | 2 (≈ 4.71 µM) | > 64 | 0.125 (≈ 0.294 µM) | > 64 | – | – | 2 (≈ 4.71 µM) | > 64 | 0.125 (≈ 0.294 µM) | 8 (≈ 18.8 µM) | – | – | 33 | – | – | MIC50 [7]: > 64 µg/mL; MIC90 [7]: > 64 µg/mL; Activity (Corynebacterium simulans): 78%; Activity [3]: 100%; Activity (Corynebacterium jeikeium): 100%
C[C@@H](O)[C@H]1C(=O)N2C(C(=O)O)=C(SCCNC=N)C[C@H]12 [IMIPENEM ANHYDROUS] | 0.5 (≈ 1.67 µM) | 4 (≈ 13.4 µM) | 0 | 0.5 (≈ 1.67 µM) | 4 (≈ 13.4 µM) | 0.03 (≈ 0.1 µM) | 0.125 (≈ 0.418 µM) | ≤ 0.015 | ≤ 0.015 | 1 (≈ 3.34 µM) | 2 (≈ 6.68 µM) | 0.03 (≈ 0.1 µM) | 0.125 (≈ 0.418 µM) | 0.06 (≈ 0.2 µM) | 16 (≈ 53.4 µM) | 2 (≈ 6.68 µM) | 8 (≈ 26.7 µM) | 0 | 0 | 1 (≈ 3.34 µM) | MIC50 [7]: 0.25 µg/mL (≈ 0.835 µM); MIC90 [7]: 32 µg/mL (≈ 107 µM); Activity (Corynebacterium simulans): 0%; Activity [3]: 7%; Activity (Corynebacterium jeikeium): 30%; MIC90 (Enterobacter cloacae): 2 µg/mL (≈ 6.68 µM)
